Laboratory results published in ChEMBL document CHEMBL1156563, “Synthesis and antiproliferative evaluation of amide-containing flavone and isoflavone derivatives” (Bioorg Med Chem, 2008).

Experiments:
NCI-H661 = assay: Antiproliferative activity against human NCI-H661 cells after 72 hrs by MTT assay; assay type: functional; settings: NCI-H661, 72 h
Summary of the method: (§1)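 Cells were exposed to a range of concentrations for 72 h. Compounds came from 20 mM stocks in 100% DMSO. Cells were then given MEM with 0.4 mg/mL MTT for 2 h, and formazan was read at 570 nm. GI50 was taken from percentage conversion relative to mock-treated controls and reported as mean SD of three independent experiments.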

[1] = Antiproliferative activity against human NPC-TW01 cells after 72 hrs by MTT assay; assay type: functional; settings: NPC-TW01, 72 h; summary of the method: as §1
MT2 = assay: Antiproliferative activity against human MT2 cells after 72 hrs by MTT assay; assay type: functional; settings: MT2, 72 h; summary of the method: as §1
[2] = Cell cycle arrest in human NPC-TW01 cells assessed as accumulation at G0/G1 phase at 48.0 uM after 72 hrs by flow cytometry; assay type: functional, cell-based
Summary of the method: (§2)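 Exponentially growing cells were treated for 72 h. Controls received complete medium with 0.5% DMSO for 72 h. Cells were fixed, incubated with RNase and stained. DNA content was measured on a FACScan flow cytometer, and the percentage of cells in each cell-cycle phase was determined.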

[3] = Cell cycle arrest in human NPC-TW01 cells assessed as accumulation at S phase at 48.0 uM after 72 hrs by flow cytometry; assay type: functional, cell-based; summary of the method: as §2
[4] = Cell cycle arrest in human NPC-TW01 cells assessed as accumulation at G2/M phase at 48.0 uM after 72 hrs by flow cytometry; assay type: functional, cell-based; summary of the method: as §2
[5] = Cell cycle arrest in human NPC-TW01 cells assessed as accumulation at sub-G1 phase at 48.0 uM after 72 hrs by flow cytometry; assay type: functional, cell-based; summary of the method: as §2
[6] = Cell cycle arrest in human NPC-TW01 cells assessed as accumulation at S phase at 10.5 uM after 72 hrs by flow cytometry; assay type: functional, cell-based; summary of the method: as §2
[7] = Cell cycle arrest in human NPC-TW01 cells assessed as accumulation at G2/M phase at 10.5 uM after 72 hrs by flow cytometry; assay type: functional, cell-based; summary of the method: as §2
[8] = Cell cycle arrest in human NPC-TW01 cells assessed as accumulation at sub-G1 phase at 10.5 uM after 72 hrs by flow cytometry; assay type: functional, cell-based; summary of the method: as §2

SMILES | GI50 (NCI-H661) | GI50 [1] | GI50 (MT2) | also measured
O=C(COc1ccc2c(=O)c(-c3ccccc3)coc2c1)Nc1ccc2ccccc2c1 | > 10 µM | 1.37 µM | 7.68 µM | –
O=C(COc1ccc2c(=O)c(-c3ccccc3)coc2c1)Nc1ccc(-c2ccccc2)cc1 | > 10 µM | 1.75 µM | > 10 µM | –
COc1ccc(/C(COc2ccc3oc(-c4ccccc4)cc(=O)c3c2)=N/O)cc1 | – | – | – | Activity [2]: 0.5%; Activity [3]: 27.5%; Activity [4]: 70.8%; Activity [5]: 1.2%
O=C(COc1c(-c2ccccc2)oc2ccccc2c1=O)Nc1ccc(-c2ccccc2)cc1 | > 10 µM | > 10 µM | > 10 µM | –
O=C(COc1c(-c2ccccc2)oc2ccccc2c1=O)Nc1ccccc1 | > 10 µM | > 10 µM | 6.72 µM | –

More lines, main results first:

GI50 (NCI-H661) | SMILES | GI50 [1] | GI50 (MT2) | also measured
> 10 µM | O=C(COc1ccc2c(=O)cc(-c3ccccc3)oc2c1)Nc1ccc2ccccc2c1 | > 10 µM | > 10 µM | –
6.5 µM | O=C(COc1c(-c2ccccc2)oc2ccccc2c1=O)Nc1ccc2ccccc2c1 | 6.52 µM | > 10 µM | –
9.71 µM | O=C(COc1ccc2oc(-c3ccccc3)cc(=O)c2c1)Nc1ccc(-c2ccccc2)cc1 | 0.64 µM | > 10 µM | –
6.71 µM | O=C(COc1ccc2oc(-c3ccccc3)cc(=O)c2c1)Nc1ccc2ccccc2c1 | 6.75 µM | > 10 µM | –
0.84 µM | COc1ccc(NC(=O)COc2ccc3oc(-c4ccccc4)cc(=O)c3c2)cc1 | 0.71 µM | 3.01 µM | Activity [6]: 13.6%; Activity [7]: 5.3%; Activity [8]: 3.3%
5.6 µM | O=C(COc1ccc2oc(-c3ccccc3)cc(=O)c2c1)Nc1ccccc1 | 1.26 µM | 1.43 µM | –
